Hits are enriched below; roughly 1% of the tested compounds scored in any of these assays.
UPR CHOP act: activators of apoptotic CHOP UPR arm, primary screen, cell-based, CHO-CHOP luciferase reporter, luminescence, uHTS. UPR activation; percent of tunicamycin response over DMSO baseline. activation, % at 10 µM. 0.34% of 330,000 active. AID 449763, 2010;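 active means at 10 µM dose, activation of 40% or more, normalized to positive control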
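Evaluation: % reporter activation, DMSO baseline versus tunicamycin full activation; System: CHO-CHOP luciferase reporter cell line; Input: 500 cells/well; Incubation: 6 h compound treatment, 37 °C; Measured by: Steady-Glo luciferase luminescence; Dosing: one dose, 10 µM in 0.5% DMSO; Buffer or medium: F12 medium, 10% FBS; Benchmarks: positive tunicamycin 10 µg/mL, negative DMSO alone.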
T cell HTS: modulators of CD8 T cell-vesicle binding, primary screen, mouse 2C CD8+ T cells, flow cytometry; AID 2052, 2009; response (vesicle binding), % at 7 µM; 0.068% of 330,000 active; 2C CD8+ T cell-vesicle binding; hits give low values;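 active means response, share of CD8 T cells binding vesicles, and their 90th percentile fluorescence all below set limits, cut at about 80% in these data, passing the limit was not always enough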;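 further: values below 100% mean blocked vesicle binding to the CD8+ T cells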
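Benchmarks: naked versus QL9-loaded vesicles / Assay system: purified 2C TCR transgenic mouse naive CD8+ T cells / Technique: high-throughput flow cytometry with anti-B7-1 and anti-CD8 staining / Timing: Cell–vesicle co-incubation 1.5 h at 37 °C, staining 20 min on ice / Read-out: percent CD8+ FL2 mean versus row control / Probe or stimulus: QL9-loaded Drosophila micro-vesicles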
Beta2AR agonist: beta2AR agonists driving receptor internalization, primary screen, cell-based, FAP fluorogen, flow cytometry | Beta-2 adrenergic receptor (Homo sapiens), P07550 | AID 504454, 2011 | response, % (no concentration beside the values) | 0.43% of 340,000 active | Am2.2-beta2AR cells;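 active means response above a set limit, near 3 SD of response in nonfluorescent compounds, cut at about 42% in these data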
Target sequence (P07550 whole entry, looked up): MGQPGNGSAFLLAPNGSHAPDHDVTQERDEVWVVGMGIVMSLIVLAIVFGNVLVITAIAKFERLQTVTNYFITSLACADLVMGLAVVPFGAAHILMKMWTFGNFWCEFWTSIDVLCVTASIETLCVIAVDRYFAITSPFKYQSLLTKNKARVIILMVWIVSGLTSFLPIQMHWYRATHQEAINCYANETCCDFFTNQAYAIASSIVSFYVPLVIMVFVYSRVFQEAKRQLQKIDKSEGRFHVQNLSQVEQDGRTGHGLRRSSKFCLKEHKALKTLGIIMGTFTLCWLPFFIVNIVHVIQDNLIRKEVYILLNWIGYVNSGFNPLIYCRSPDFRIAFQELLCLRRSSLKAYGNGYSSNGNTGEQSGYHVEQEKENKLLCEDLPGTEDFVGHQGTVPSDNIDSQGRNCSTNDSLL
UPR XBP1 act: activators of adaptive XBP1 UPR arm, primary screen, cell-based, CHO-XBP1 luciferase reporter, luminescence, uHTS; IRE1-XBP1 UPR activation; percent of tunicamycin response, DMSO as zero; activation, % at 20 µM; 0.33% of 330,000 active;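 active means versus positive control, 20 µM dose yields 30% or more activation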
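Material: CHO cell line with stable XBP1 luciferase reporter; schedule: 16-18 h cell attachment at 37 °C, then 6 h compound exposure; signal: glow luminescence from Steady-Glo reagent; medium: serum-containing F12 medium, 10% FBS; benchmarks: tunicamycin 10 µg/mL and vehicle-only wells; read-out: percent activation relative to tunicamycin reference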
UPR CHOP confirm: activators of apoptotic CHOP UPR arm, confirmation, cell-based, CHO-CHOP luciferase reporter, single concentration; CHO-CHOP cells, CHOP-luciferase reporter luminescence; percent of tunicamycin response, DMSO as zero; AID 463112, 2010; shares compounds with UPR CHOP act; activation, % at 10 µM; 64% of 1,000 active; in the data active means activation above about 33%
Hits are given with their value; n = inactive; x = no result given.

SMILES | UPR CHOP act | T cell HTS | Beta2AR agonist | UPR XBP1 act | UPR CHOP confirm
O=C(C#Cc1ccccc1)c1cccc([N+](=O)[O-])c1 | 292.6 | n | 66.9 | n | 197.2
C/C(=N\NC(=O)c1cccc(Br)c1)c1ccccn1 | 535 | n | n | n | 449
Cc1ccc(C)c(C(=O)Cn2ncc(Cl)c(Cl)c2=O)c1 | 86.9 | n | n | n | 67.3
O=C(NCc1ccco1)NC12CC3CC(CC(C3)C1)C2 | n | n | n | n | x
O=c1nc(Nc2cccc(Cl)c2)oc2cc(Cl)oc(=O)c12 | 41 | n | n | n | 73
Oc1ccc(N=Nc2ccc3c(c2)OCO3)c2ccccc12 | 66 | n | x | n | x
CC(=O)Oc1cccc(N2C(=O)c3cccc4c([N+](=O)[O-])ccc(c34)C2=O)c1 | n | n | n | n | x
C/C(=N/NC(=O)c1ccc(C(C)(C)C)cc1)c1ccccn1 | 556 | n | n | n | 372
COc1ccc(-c2oc(NC(=O)CCl)c(C#N)c2-c2ccc(OC)cc2)cc1 | 489 | n | n | n | 218
Cc1c(C(=O)N(Cc2cccc(Br)c2)C2CCS(=O)(=O)C2)oc2ccccc12 (stereo unspecified) | n | n | n | n | x
C[C@@H]1CN([C@H](C)CO)C(=O)c2cc(NC(=O)Nc3ccc(C(F)(F)F)cc3)ccc2O[C@H]1CN(C)Cc1ccc(Cl)c(Cl)c1 | 183.8 | n | n | n | 60.4
COc1ccc(C(C(=O)NC2CCCCC2)N(C(=O)CCl)c2ccc(C)cc2)cc1 (stereo unspecified) | 62 | n | 44 | n | n
CCOC(=O)c1ccc(NC(=O)Cn2nc(C)c3ccccc3c2=O)cc1 | n | n | n | n | x
O=C(NCCCn1ccnc1)c1ccc(S(=O)(=O)N2CCCCCC2)cc1 | n | n | n | n | x
COC(=O)c1ccccc1NC(=O)Cn1nnc(-c2ccc3c(c2)OCO3)n1 | n | n | n | n | x
FC(F)(F)c1cc(-c2ccccc2)nc(NCc2cccs2)n1 | n | n | n | n | x
CSCCCNC(=S)Nc1ccc(N2CCOCC2)cc1N1CCOCC1 | n | n | n | n | x
CCC(C)(C)n1nnnc1C(c1ccccc1)N1CCc2ccccc2C1 (stereo unspecified) | n | n | n | n | x
C#CCN1C=C(C(=O)OCC)C(C)N(Cc2ccccc2I)S1(=O)=O (stereo unspecified) | n | x | n | n | x
CN(C(=O)CSc1cc(C(=O)c2nccn2C)c2ccccc2n1)c1ccccc1 | 95 | n | n | n | 94
CC(C)CN(Cc1cc(=O)oc2cc3c(cc12)CCCC3)CC(C)C | n | 76 | n | n | x
O=[N+]([O-])c1cc(-c2nnc(C34CC5CC(CC(C5)C3)C4)o2)cc([N+](=O)[O-])c1 | 137 | n | n | n | n
CC(=O)Cn1ncc(N2CCOCC2)c(Cl)c1=O | n | n | n | n | x
COc1ccc(NS(=O)(=O)c2ccc3ccccc3c2)c2ncccc12 | 137 | n | n | n | 418
CCC(=O)Nc1cccc(C(=O)/C=C/c2cccs2)c1 | n | n | n | n | x
SMILES | UPR CHOP act | T cell HTS | Beta2AR agonist | UPR XBP1 act | UPR CHOP confirm
O=C(N/N=C/c1ccc(F)cc1)c1sccc1OCc1ccc(F)cc1 | n | n | n | n | x
Cc1ccc(Sc2nc(-c3ccccc3)nnc2C(F)(F)F)cc1 | 40.3 | n | n | n | 119.6
Cc1cccc(-n2c(O)c(C=Nc3ccc(O)cc3)c3ccccc3c2=O)n1 | n | n | n | n | x
O=C(CN(c1cccc(C(F)(F)F)c1)S(=O)(=O)c1ccc(Cl)c([N+](=O)[O-])c1)NCc1ccc(F)cc1 | 53.4 | n | n | n | 49.5
CCOc1ccc(/C=C/[N+](=O)[O-])c2ccccc12 | 221 | n | 78 | n | n
CCOC(=O)C1CN(S(=O)(=O)c2ccc(C)cc2)CCN1S(=O)(=O)c1ccc(C)cc1 (stereo unspecified) | n | n | n | n | x
Cc1cc(=O)n2ccsc2n1 | n | n | n | n | x
N=C1N(/N=C/c2ccccc2)C(=Nc2ccccc2)C(=S)N1c1ccccc1 | 76 | n | n | n | n
Cn1cnc([N+](=O)[O-])c1Sc1ccc(Br)cc1 | n | n | n | n | x
C/C(Cl)=C\Cn1c(Nc2ccccc2)nc2c1c(=O)n(C)c(=O)n2C | n | n | n | n | x
CCCCC1CCC(c2ccc(C(N)=O)cc2)CC1 (stereo unspecified) | n | n | n | n | x
COC(=O)C1=C(C)N(c2ccc(C)c(C)c2)/C(=C/c2ccco2)C1=O | 68.5 | n | n | n | 46.9
COCCN(C(=O)COC(=O)c1ccco1)c1c(N)n(Cc2ccccc2)c(=O)[nH]c1=O | n | n | n | n | x
N#C/C(=C\c1ccc([N+](=O)[O-])o1)C(=O)Nc1ccc(F)cc1 | 166 | n | n | n | 156
N#CCC(=O)N/N=C/c1ccc(Cl)cc1 | n | n | n | n | x
COc1ccc2oc(=O)c(-c3csc(Nc4cccc(O)c4)n3)cc2c1 | n | 0.0 | n | n | x
CCN(C(=O)c1ccc(Br)o1)C1CCS(=O)(=O)C1 (stereo unspecified) | n | n | n | n | x
Cc1cc(C)c2nc(NCCCNC(=S)NCCCN(C)C)c(C#N)cc2c1 | n | n | 43 | n | x
O=C(NCCc1ccccc1)c1coc(=O)c(Br)c1 | 105 | n | n | n | 73
COc1cccc(/C=N/Nc2nc(Nc3ccccc3)nc(-n3nc(C)cc3C)n2)c1O | 93 | n | n | n | 95
CCOc1cc(C(=O)Nc2c3c(nn2C(C)(C)C)CS(=O)C3)cc(OCC)c1OCC (stereo unspecified) | n | n | n | n | x
COc1ccc(/C=N/Nc2cc(C)nc(-n3nc(C)cc3C)n2)c(OC)c1 | 142 | n | n | n | 88
CCOC(=O)c1sc(NC(=O)CSC(=S)N2CCOCC2)nc1C | n | n | n | n | x
S=C(NCCN1CCOCC1)C(=S)NCCN1CCOCC1 | x | x | n | x | x
COc1ccc(NC(=O)Nc2cccc(OC)c2)cc1 | n | n | n | n | x
SMILES | UPR CHOP act | T cell HTS | Beta2AR agonist | UPR XBP1 act | UPR CHOP confirm
CC(=O)N/C(=N\c1nc(C)cc(C)n1)Nc1ccc(Cl)cc1Cl | 49 | n | n | n | n
COc1cc2nc(=S)n3[nH]c(CCn4nc(C)cc4C)nc3c2cc1OC | 131.5 | n | n | n | 98.2
COc1ccccc1NC(=O)c1cc2c(CO)cnc(C)c2oc1=Nc1cc(OC)c(OC)c(OC)c1 | n | n | n | n | x
O=C(C=C=Nc1ccccc1)C(=O)N=C=Cc1ccccc1 | 225 | n | n | n | 135
CC(C)CNC(=O)c1coc(=O)c(Br)c1 | 175 | n | n | n | 70
COC(=O)c1ccnc(SCC(=O)c2ccccc2)c1 | n | n | n | n | x
Cc1ccc(C(=O)OCn2ncc(Cl)c(Cl)c2=O)cc1 | n | n | 62 | n | x
CCOC(=O)COc1ccc(/C=C/[N+](=O)[O-])c(OCC(=O)OCC)c1 | 358 | n | 54 | n | n
